Test results taken from ChEMBL document CHEMBL1255430, “Kinetic parameters of efflux of penicillins by the multidrug efflux transporter AcrAB-TolC of Escherichia coli” (Antimicrob Agents Chemother, 2010).
Values after ≈ are worked out from the molar mass of the structure shown.

B1: Beta-lactamase OXA-7 (Escherichia coli), P35695 (protein)
chain: MKTFAAYVITACLSSTALASSITENTFWNKEFSAEAVNGVFVLCKSSSKLACATNNLARASKEYLPASTFKIPNAIIGLETGVIKNEHQIFKWDGKPRAMKQWERDLSLRGAIQVSAVPVFQQIAREVGEVRMQKYLKKFSYGNQNISGGIDKFWLEGQLRISAVNQVEFLESLFLNKLSASKENQLIVKEALVTEAPEYLVHSKTGFSGVGTESNPGVAWWVGWVEKGAEVYFFAFNMDIDNENKLPLRKSIPTKIMASEGIIGG

Legend:
Escherichia coli [1] = test: Antimicrobial activity against Escherichia coli HN1157/pHSG576oxa7 assessed as minimal drug concentration; format: functional
Outline: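 The inoculum was grown overnight in modified LB broth with 10 μg/ml chloramphenicol to keep the plasmid, diluted to OD660 0.1 and streaked across the gradient. Plates were read after overnight incubation at 30°C.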

Escherichia coli [2] = test: Antimicrobial activity against Escherichia coli HN1157/pHSG576oxa7; format: functional
[3] = Permeability across Escherichia coli HN1157/pHSG576oxa7 assessed as permeability coefficient in presence of proton uncoupler carbonyl cyanide meta-chlorophenylhydrazone; format: ADME, organism-based; conditions: not told, read-out: permeability
Escherichia coli [4] = conditions: HN1157
[5] = Lipophilicity, log P of the compound; format: physicochemical; conditions: octanol/water
[6] = substrate: Cc1onc(-c2ccccc2Cl)c1C(=O)N[C@@H]1C(=O)N2[C@@H]1SC(C)(C)[C@@H]2C(=O)O; test: (§1) Activity at Escherichia coli isolate 7181 beta-lactamase OXA-7
Outline: (§2)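 Crude sonicates of E. coli HN1157 carrying low-copy pHSG576oxa7, grown 14 h at 30°C in modified LB with 10 μg/ml chloramphenicol (plus 0.1% glucose for some substrates). Extract equals OD600 0.025 cells (9.38 μg dry weight/ml) in 50 mM potassium phosphate, pH 7.0, 5 mM MgCl2. Penicillin hydrolysis stopped with TCA at 2 min. Microiodometric OD592 read after 30 min, minus a zero-time TCA blank. Km and Vmax expressed per mg cell dry weight.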

[7] = substrate: CC1(C)S[C@@H]2[C@H](NC(=O)[C@H](NC(=O)N3CCNC3=O)c3ccccc3)C(=O)N2[C@H]1C(=O)O; test: as §1; outline: as §2
[8] = substrate: CCN1CCN(C(=O)N[C@@H](C(=O)N[C@@H]2C(=O)N3[C@@H]2SC(C)(C)[C@@H]3C(=O)O)c2ccccc2)C(=O)C1=O; test: as §1; outline: as §2
[9] = substrate: CC1(C)S[C@@H]2[C@H](NC(=O)[C@H](NC(=O)N3CCN(S(C)(=O)=O)C3=O)c3ccccc3)C(=O)N2[C@H]1C(=O)O; test: as §1; outline: as §2
[10] = substrate: Cc1onc(-c2c(Cl)cccc2Cl)c1C(=O)N[C@@H]1C(=O)N2[C@@H]1SC(C)(C)[C@@H]2C(=O)O; test: as §1; outline: as §2
[11] = substrate: CC1(C)S[C@@H]2[C@H](NC(=O)COc3ccccc3)C(=O)N2[C@H]1C(=O)O; test: as §1; outline: as §2
[12] = substrate: Cc1onc(-c2ccccc2)c1C(=O)N[C@@H]1C(=O)N2[C@@H]1SC(C)(C)[C@@H]2C(=O)O; test: as §1; outline: as §2

Row | Molecule | Activity (Escherichia coli [1]) | MIC (Escherichia coli [2]) | Papp [3] | K0.5 (Escherichia coli [4]) | logP [5] | Km [6] | Km [7] | Km [8] | Km [9] | Km [10] | Km [11] | Km [12]
1 | Cc1onc(-c2ccccc2)c1C(=O)N[C@@H]1C(=O)N2[C@@H]1SC(C)(C)[C@@H]2C(=O)O [OXACILLIN] | 12 µM | 282 µg/mL (≈ 702 µM) | 60 ×10⁻⁶ cm/s | 0.97 µM | 2.1 | – | – | – | – | – | – | –
2 | CC1(C)S[C@@H]2[C@H](NC(=O)[C@H](NC(=O)N3CCNC3=O)c3ccccc3)C(=O)N2[C@H]1C(=O)O [AZLOCILLIN] | 1.3 µM | 44 µg/mL (≈ 95.3 µM) | 40 ×10⁻⁶ cm/s | 1.06 µM | 0.71 | – | – | – | – | – | – | –
3 | Cc1onc(-c2ccccc2Cl)c1C(=O)N[C@@H]1C(=O)N2[C@@H]1SC(C)(C)[C@@H]2C(=O)O [CLOXACILLIN] | 11 µM | 295 µg/mL (≈ 677 µM) | 60 ×10⁻⁶ cm/s | 0.91 µM | 2.8 | – | – | – | – | – | – | –
4 | CC1(C)S[C@@H]2[C@H](NC(=O)[C@H](N)c3ccccc3)C(=O)N2[C@H]1C(=O)O [AMPICILLIN] | 2.9 µM | 39 µg/mL (≈ 112 µM) | – | – | -1.03 | – | – | – | – | – | – | –
5 | CCN1CCN(C(=O)N[C@@H](C(=O)N[C@@H]2C(=O)N3[C@@H]2SC(C)(C)[C@@H]3C(=O)O)c2ccccc2)C(=O)C1=O [PIPERACILLIN] | 1.2 µM | 46 µg/mL (≈ 88.9 µM) | 30 ×10⁻⁶ cm/s | 1.06 µM | 0.45 | – | – | – | – | – | – | –
6 | CC1(C)S[C@@H]2[C@H](NC(=O)[C@H](NC(=O)N3CCN(S(C)(=O)=O)C3=O)c3ccccc3)C(=O)N2[C@H]1C(=O)O [MEZLOCILLIN] | 1.1 µM | 30 µg/mL (≈ 55.6 µM) | 50 ×10⁻⁶ cm/s | 1.08 µM | 0.67 | – | – | – | – | – | – | –
7 | Cc1onc(-c2c(Cl)cccc2Cl)c1C(=O)N[C@@H]1C(=O)N2[C@@H]1SC(C)(C)[C@@H]2C(=O)O [DICLOXACILLIN] | 39 µM | 560 µg/mL (≈ 1190 µM) | 60 ×10⁻⁶ cm/s | 0.53 µM | 3.4 | – | – | – | – | – | – | –
8 | CC1(C)S[C@@H]2[C@H](NC(=O)COc3ccccc3)C(=O)N2[C@H]1C(=O)O [PENICILLIN V] | 33 µM | 178 µg/mL (≈ 508 µM) | 70 ×10⁻⁶ cm/s | 0.82 µM | 1.54 | – | – | – | – | – | – | –
9 | B1 | – | – | – | – | – | 31 µM | 18 µM | 34 µM | 29 µM | 34 µM | 29 µM | 52 µM
